The source made the active and inactive calls. No cut-off for these calls is given here.
Experiments:
Rattus norvegicus [1] = assay: Anesthetic activity in Sprague-Dawley rat assessed as duration of anesthesia at 4.6 mmol/kg, ip; format: functional, organism-based; conditions: tested as the 14C-labelled form
Procedure, shortened: (§1)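 Male Sprague-Dawley rats, 100-120 g, fasted overnight before dosing, fed afterwards. Single ip dose of [1-14C]halothane in olive oil (diluted with unlabeled halothane; 50 µCi 14C/kg). Duration of anesthesia recorded in normal and phenobarbital-pretreated rats. Pretreatment was phenobarbital sodium 80 mg/kg ip in water for 3 days, with use on day 4. Six rats per group.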

Rattus norvegicus [2] = assay: Anesthetic activity in Sprague-Dawley rat assessed as duration of anesthesia at 23 mmol/kg, ip; format: functional; procedure, shortened: as §1
Rattus norvegicus [3] = assay: Toxicity in phenobarbital pretreated Sprague-Dawley rat assessed as liver necrosis at 11.5 mmol/kg, ip measured after 24 hrs; format: organism-based; conditions: in vivo
Rattus norvegicus [4] = assay: Toxicity in Sprague-Dawley rat assessed as mortality at 4.6 mmol/kg, ip measured up to 24 hrs; format: organism-based; conditions: in vivo
Procedure, shortened: (§2)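 Male Sprague-Dawley rats, 100-120 g, fasted overnight before dosing and fed afterwards. Some received phenobarbital sodium 80 mg/kg ip in water for 3 days and were used on day 4. [1-14C]halothane in olive oil, 50 µCi/kg, was given ip. Mortality was recorded over the sacrifice schedule of 0.5-24 h, with six rats per time point. Vehicle controls received olive oil.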

Rattus norvegicus [5] = assay: Toxicity in phenobarbital pretreated Sprague-Dawley rat assessed as multiple, discrete foci of liver parenchymal cell necrosis at 23 mmol/kg, ip measured after 0.5 to 24 hrs by histopathological/light microscopy analysis (reference value: 0%); format: organism-based; conditions: in vivo
Procedure, shortened: (§3)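 Normal or phenobarbital-pretreated male Sprague-Dawley rats dosed ip with [14C]halothane in olive oil; controls received the vehicle. Rats killed by cervical dislocation 0.5-24 h after dosing. Liver slices fixed in 10% buffered formalin (pH 7.0) and paraffin-embedded. 6-µm sections stained with H&E and read by light microscopy. Necrosis graded on a 0-4+ scale. Six rats per time point.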

Rattus norvegicus [6] = assay: Drug uptake in Sprague-Dawley rat assessed as radioactivity in DNA fraction at 4.6 to 23 mmol/kg, ip measured up to 24 hrs by scintillation counting; format: ADME, organism-based; conditions: in vivo
Procedure, shortened: (§4)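 Male Sprague-Dawley rats, 100-120 g, fasted overnight. [1-14C]Halothane in olive oil (50 µCi/kg) given ip at 4.6, 11.5 or 23.0 mmol/kg. Rats killed at 0.5-24 h. Lipid fraction isolated from 1 g liver by the Folch method; DNA fraction by the Irving-Veazey method; proteins handled as for binding. Radioactivity counted by liquid scintillation. Means of six rats.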

Rattus norvegicus [7] = assay: Drug uptake in Sprague-Dawley rat assessed as radioactivity in lipid fraction at 4.6 to 23 mmol/kg, ip measured at 1 to 6 hrs by scintillation counting; format: ADME, organism-based; conditions: in vivo; procedure, shortened: as §4
Rattus norvegicus [8] = assay: Toxicity in phenobarbital pretreated Sprague-Dawley rat assessed as liver necrosis at 4.6 mmol/kg, ip measured after 0.5 to 24 hrs by histopathological/light microscopy analysis (reference value: 0%); format: organism-based; conditions: in vivo; procedure, shortened: as §3
Rattus norvegicus [9] = assay: Toxicity in Sprague-Dawley rat assessed as serum glutamic pyruvic transaminase level in blood at 11.5 mmol/kg, ip measured after 0.5 to 24 hrs (reference value: 14 +/- 2 IU/L); format: organism-based; conditions: in vivo
Rattus norvegicus [10] = assay: Toxicity in phenobarbital pretreated Sprague-Dawley rat assessed as liver necrosis at 4.6 mmol/kg, ip measured after 0.5 to 24 hrs; format: organism-based; conditions: in vivo; procedure, shortened: as §3
Rattus norvegicus [11] = assay: Toxicity in Sprague-Dawley rat assessed as serum glutamic pyruvic transaminase level in blood at 4.6 mmol/kg, ip measured after 0.5 to 24 hrs (reference value: 14 +/- 2 IU/L); format: organism-based; conditions: in vivo
Rattus norvegicus [12] = assay: Toxicity in phenobarbital pretreated Sprague-Dawley rat assessed as multiple, discrete foci of liver parenchymal cell necrosis at 11.5 mmol/kg, ip measured after 0.5 to 24 hrs by histopathological/light microscopy analysis (reference value: 0%); format: organism-based; conditions: in vivo; procedure, shortened: as §3
Rattus norvegicus [13] = assay: Toxicity in phenobarbital pretreated Sprague-Dawley rat assessed as serum glutamic pyruvic transaminase level in blood at 4.6 mmol/kg, ip measured after 0.5 to 24 hrs (reference value: 15 +/- 2 IU/L); format: organism-based; conditions: in vivo
Rattus norvegicus [14] = assay: Anesthetic activity in Sprague-Dawley rat assessed as duration of anesthesia at 11.5 mmol/kg, ip; format: functional; procedure, shortened: as §1
Rattus norvegicus [15] = assay: Toxicity in Sprague-Dawley rat assessed as liver necrosis at 4.6 mmol/kg, ip measured after 0.5 to 24 hrs; format: organism-based; conditions: in vivo; procedure, shortened: as §3
Rattus norvegicus [16] = assay: Toxicity in Sprague-Dawley rat assessed as liver necrosis at 23 mmol/kg, ip measured after 0.5 to 24 hrs by histopathological/light microscopy analysis (reference value: 0%); format: organism-based; conditions: in vivo; procedure, shortened: as §3
Rattus norvegicus [17] = assay: Toxicity in phenobarbital pretreated Sprague-Dawley rat assessed as liver necrosis at 23 mmol/kg, ip measured after 24 hrs; format: organism-based; conditions: in vivo
Rattus norvegicus [18] = assay: Toxicity in Sprague-Dawley rat assessed as serum glutamic pyruvic transaminase level in blood at 23 mmol/kg, ip measured after 0.5 to 24 hrs (reference value: 14 +/- 2 IU/L); format: organism-based; conditions: in vivo
Rattus norvegicus [19] = assay: Toxicity in Sprague-Dawley rat assessed as liver necrosis at 11.5 mmol/kg, ip measured after 4 to 24 hrs; format: organism-based; conditions: in vivo; procedure, shortened: as §3
Rattus norvegicus [20] = assay: Toxicity in phenobarbital pretreated Sprague-Dawley rat assessed as mortality at 23 mmol/kg, ip measured up to 24 hrs; format: organism-based; conditions: in vivo; procedure, shortened: as §2
Liver [21] = assay: Protein binding in phenobarbital pretreated Sprague-Dawley rat liver protein at 4.6 to 23 mmol/kg, ip measured per mg of protein up to 24 hrs by scintillation counting; format: ADME, organism-based; conditions: in vivo
Procedure, shortened: (§5)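 Male Sprague-Dawley rats, normal or phenobarbital-pretreated (80 mg/kg ip, 3 days), received ip [1-14C]halothane in olive oil (50 µCi/kg). Liver homogenized 1 g/3 ml water at 0 °C. Protein precipitate washed ten times with hot (60 °C) methanol-ether 3:1, then digested in 1 N NaOH and counted. Protein measured by Lowry against BSA. Result expressed as nmol halothane equivalents per mg protein. Blank from [14C]halothane added to control homogenate was subtracted. Six rats.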

Rattus norvegicus [22] = assay: Drug uptake in Sprague-Dawley rat assessed as radioactivity in lipid fraction at 4.6 to 23 mmol/kg, ip measured at 6 to 8 hrs by scintillation counting; format: ADME, organism-based; conditions: in vivo; procedure, shortened: as §4
Rattus norvegicus [23] = assay: Toxicity in phenobarbital pretreated Sprague-Dawley rat assessed as mortality at 4.6 mmol/kg, ip measured up to 24 hrs; format: organism-based; conditions: in vivo; procedure, shortened: as §2
Rattus norvegicus [24] = assay: Toxicity in phenobarbital pretreated Sprague-Dawley rat assessed as serum glutamic pyruvic transaminase level in blood at 23 mmol/kg, ip measured after 0.5 to 24 hrs (reference value: 15 +/- 2 IU/L); format: organism-based; conditions: in vivo
Rattus norvegicus [25] = assay: Drug uptake in Sprague-Dawley rat assessed as radioactivity in liver protein at 4.6 to 23 mmol/kg, ip measured up to 24 hrs by scintillation counting; format: ADME, organism-based; conditions: in vivo; procedure, shortened: as §4
Rattus norvegicus [26] = assay: Toxicity in Sprague-Dawley rat assessed as liver necrosis at 4.6 mmol/kg, ip measured after 0.5 to 24 hrs by histopathological/light microscopy analysis (reference value: 0%); format: organism-based; conditions: in vivo; procedure, shortened: as §3
Rattus norvegicus [27] = assay: Toxicity in Sprague-Dawley rat assessed as mortality at 23 mmol/kg, ip measured up to 24 hrs; format: organism-based; conditions: in vivo; procedure, shortened: as §2
Rattus norvegicus [28] = assay: Toxicity in phenobarbital pretreated Sprague-Dawley rat assessed as serum glutamic pyruvic transaminase level in blood at 11.5 mmol/kg, ip measured after 0.5 to 24 hrs (reference value: 15 +/- 2 IU/L); format: organism-based; conditions: in vivo
Rattus norvegicus [29] = assay: Toxicity in phenobarbital pretreated Sprague-Dawley rat assessed as mortality at 11.5 mmol/kg, ip measured up to 24 hrs; format: organism-based; conditions: in vivo; procedure, shortened: as §2
Liver [30] = assay: Protein binding in Sprague-Dawley rat liver protein at 4.6 to 23 mmol/kg, ip measured per mg of protein up to 24 hrs by scintillation counting; format: ADME, organism-based; conditions: in vivo; procedure, shortened: as §5
Rattus norvegicus [31] = assay: Toxicity in Sprague-Dawley rat assessed as liver necrosis at 23 mmol/kg, ip measured after 4 to 24 hrs; format: organism-based; conditions: in vivo; procedure, shortened: as §3
Rattus norvegicus [32] = assay: Toxicity in Sprague-Dawley rat assessed as mortality at 11.5 mmol/kg, ip measured up to 24 hrs; format: organism-based; conditions: in vivo; procedure, shortened: as §2
Rattus norvegicus [33] = assay: Toxicity in Sprague-Dawley rat assessed as liver necrosis at 11.5 mmol/kg, ip measured after 0.5 to 24 hrs by histopathological/light microscopy analysis (reference value: 0%); format: organism-based; conditions: in vivo; procedure, shortened: as §3

FC(F)(F)C(Cl)Br (stereo not drawn)
Activity (Rattus norvegicus [1]): inactive

F[14C](F)(F)C(Cl)Br (stereo not drawn)
Time (Rattus norvegicus [2]): 3.75 h | Activity (Rattus norvegicus [3]): Toxic | Activity (Rattus norvegicus [4]): Non-toxic | Activity (Rattus norvegicus [5]): 6% | Drug uptake (Rattus norvegicus [6]): Not Active | Drug uptake (Rattus norvegicus [7]): Active | Activity (Rattus norvegicus [8]): 0% | Activity (Rattus norvegicus [9]): 18 IU/L | Activity (Rattus norvegicus [10]): Non-toxic | Activity (Rattus norvegicus [11]): 16 IU/L | Activity (Rattus norvegicus [12]): < 6% | Activity (Rattus norvegicus [13]): 19 IU/L | Time (Rattus norvegicus [14]): 1.92 h | Activity (Rattus norvegicus [15]): Non-toxic | Activity (Rattus norvegicus [16]): 0% | Activity (Rattus norvegicus [17]): Toxic | Activity (Rattus norvegicus [18]): 18 IU/L | Activity (Rattus norvegicus [19]): Non-toxic | Activity (Rattus norvegicus [20]): Non-toxic | PB (Liver [21]): > 2 nmol/mg | Drug uptake (Rattus norvegicus [22]): Not Active | Activity (Rattus norvegicus [23]): Non-toxic | Activity (Rattus norvegicus [24]): 58 IU/L | Drug uptake (Rattus norvegicus [25]): Active | Activity (Rattus norvegicus [26]): 0% | Activity (Rattus norvegicus [27]): Non-toxic | Activity (Rattus norvegicus [28]): 37 IU/L | Activity (Rattus norvegicus [29]): Non-toxic | PB (Liver [30]): 0.8 nmol/mg | Activity (Rattus norvegicus [31]): Non-toxic | Activity (Rattus norvegicus [32]): Non-toxic | Activity (Rattus norvegicus [33]): 0%

From ChEMBL document CHEMBL3244084, “A study of the mechanism of halothane-induced liver necrosis. Role of covalent binding of halothane metabolites to liver proteins in the rat” (J Med Chem, 1977)
